{"source": "ChEMBL document CHEMBL4257553", "about": "“Novel organophosphorus aminopyrimidines as unique structural DNA-targeting membrane active inhibitors towards drug-resistant methicillin-resistant Staphylococcus aureus” (Medchemcomm, 2018)", "key": {"Aspergillus fumigatus [1]": {"tested_on": "Aspergillus fumigatus", "experiment": "Potency index, ratio of fluconazole MIC to compound MIC for antifungal activity against Aspergillus fumigatus", "format": "functional"}, "Escherichia coli [2]": {"tested_on": "Escherichia coli", "experiment": "Antibacterial activity against Escherichia coli after 24 hrs by microbroth dilution method", "format": "functional", "outline": "(§1)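 Tested by CLSI-standard broth microdilution against a panel of eleven bacterial strains, Gram-positive and Gram-negative, including MRSA.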"}, "Staphylococcus aureus [3]": {"tested_on": "Staphylococcus aureus", "experiment": "Antibacterial activity against Staphylococcus aureus ATCC 29213 after 24 hrs by microbroth dilution method", "format": "functional", "settings": "ATCC 29213, 24 h", "outline": "as §1"}, "Pseudomonas aeruginosa [4]": {"tested_on": "Pseudomonas aeruginosa", "experiment": "Antibacterial activity against Pseudomonas aeruginosa ATCC 27853 after 24 hrs by microbroth dilution method", "format": "functional", "settings": "ATCC 27853, 24 h", "outline": "as §1"}, "Aspergillus fumigatus [5]": {"tested_on": "Aspergillus fumigatus", "experiment": "Antifungal activity against Aspergillus fumigatus after 24 hrs by microbroth dilution method", "format": "functional"}, "Klebsiella pneumoniae": {"tested_on": "Klebsiella pneumoniae", "experiment": "Antibacterial activity against Klebsiella pneumoniae after 24 hrs by microbroth dilution method", "format": "functional", "outline": "as §1"}, "Staphylococcus aureus [6]": {"tested_on": "Staphylococcus aureus", "experiment": "Antibacterial activity against methicillin resistant Staphylococcus aureus after 24 hrs by microbroth dilution method", "format": "functional", "outline": "as §1"}, "Staphylococcus aureus [7]": {"tested_on": "Staphylococcus aureus", "experiment": "Antibacterial activity against Staphylococcus aureus after 24 hrs by microbroth dilution method", "format": "functional", "outline": "as §1"}, "Enterococcus faecalis": {"tested_on": "Enterococcus faecalis", "experiment": "Antibacterial activity against Enterococcus faecalis after 24 hrs by microbroth dilution method", "format": "functional", "outline": "as §1"}, "Pseudomonas aeruginosa [8]": {"tested_on": "Pseudomonas aeruginosa", "experiment": "Antibacterial activity against Pseudomonas aeruginosa after 24 hrs by microbroth dilution method", "format": "functional", "outline": "as §1"}, "Acinetobacter baumannii": {"tested_on": "Acinetobacter baumannii", "experiment": "Antibacterial activity against Acinetobacter baumannii after 24 hrs by microbroth dilution method", "format": "functional", "outline": "as §1"}, "Staphylococcus aureus [9]": {"tested_on": "Staphylococcus aureus", "experiment": "Antibacterial activity against Staphylococcus aureus ATCC 25923 after 24 hrs by microbroth dilution method", "format": "functional", "settings": "ATCC 25923, 24 h", "outline": "as §1"}, "Escherichia coli [10]": {"tested_on": "Escherichia coli", "experiment": "Antibacterial activity against Escherichia coli ATCC 25922 after 24 hrs by microbroth dilution method", "format": "functional", "settings": "ATCC 25922, 24 h", "outline": "as §1"}, "Staphylococcus aureus [11]": {"tested_on": "Staphylococcus aureus", "experiment": "Antibacterial activity against methicillin resistant Staphylococcus aureus after 16 serial passages measured after 12 hrs by microbroth dilution method", "format": "functional, organism-based", "outline": "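MRSA standard strain passaged serially with compound. Each passage starts from the bacteria grown at sub-MIC (0.5 × MIC), and the MIC is redetermined by the broth microdilution method at every passage.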"}, "DNA [12]": {"tested_on": "DNA", "experiment": "Binding affinity to methicillin resistant Staphylococcus aureus DNA by absorption spectra analysis", "format": "nucleic-acid assay"}, "DNA [13]": {"tested_on": "DNA", "experiment": "Binding affinity to methicillin resistant Staphylococcus aureus DNA assessed as hypochromic effect up to 3.5 x 10^-5mol/L by absorption spectra analysis", "format": "nucleic-acid assay"}, "Staphylococcus aureus [14]": {"tested_on": "Staphylococcus aureus", "experiment": "Bactericidal activity against methicillin resistant Staphylococcus aureus assessed as reduction in bacterial load at 6 times MIC up to 1 hr by time kill assay", "format": "functional", "outline": "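MRSA grown 6 h at 37 °C and diluted to about 1.8 × 10^5 CFU/mL. Compound added at MIC and 6 × MIC, then incubated at 37 °C. Samples taken at 0, 30, 60, 90, 120, 240, 360 and 420 min, diluted 10-fold serially in 0.9% saline, plated on agar and counted after 24 h at 37 °C.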"}, "DNA [15]": {"tested_on": "DNA", "experiment": "Inhibition of neutral red dye binding to methicillin resistant Staphylococcus aureus DNA up to 3.5 x 10^-5mol/L by UV-Visible absorption spectra analysis", "format": "nucleic-acid assay", "outline": "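MRSA genomic DNA with A260/A280 > 1.8 in Tris-HCl buffer pH 7.4, combined with aqueous neutral red dye stock. Competitive displacement followed by UV-vis absorption spectroscopy.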"}, "Cell membrane": {"tested_on": "Cell membrane", "experiment": "Binding affinity to methicillin resistant Staphylococcus aureus cell membrane assessed as induction of membrane permeabilization at 12 times MIC measured for 10 to 70 mins by propidium iodide dye based fluorescence assay", "outline": "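MRSA cultured 12 h at 37 °C, centrifuged, washed and resuspended in 5 mM glucose/5 mM HEPES (1:1). Compound (12 × MIC) added to cuvette with cells and propidium iodide. PI uptake followed as fluorescence increase (ex 535 nm, em 617 nm).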"}, "[16]": {"experiment": "Cytotoxicity against mouse L929 cells assessed as cell viability up to 128 ug/ml after 48 hrs by MTT assay relative to control", "format": "cell-based", "settings": "read-out: Activity", "outline": "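Mouse fibroblast L929 cells grown in DMEM with 10% serum and 1% penicillin/streptomycin at 37 °C, 5% CO2, seeded and cultured 24 h. Compound diluted in medium and tested in triplicate at 0, 4, 8, 16, 32, 64, 128, 256 and 512 μg/mL for 48 h. MTT in PBS added for 3–4 h, formazan dissolved in DMSO, absorbance read at 570 nm (also stated 490 nm).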"}}, "note": "Active and inactive are the calls of the source. The rule behind the calls is not given here."}
{"smiles": "CCOP(=O)(OCC)C(Nc1ncccn1)c1ccc(C)cc1", "note": "(configuration not stated)", "values": [{"measurement": "Ratio", "setting": "Aspergillus fumigatus [1]", "result": 16}, {"measurement": "MIC", "setting": "Escherichia coli [2]", "result": 256, "unit": "mg/L"}, {"measurement": "MIC", "setting": "Staphylococcus aureus [3]", "result": 256, "unit": "mg/L"}, {"measurement": "MIC", "setting": "Pseudomonas aeruginosa [4]", "result": 64, "unit": "mg/L"}, {"measurement": "MIC", "setting": "Aspergillus fumigatus [5]", "result": "> 16", "unit": "mg/L"}, {"measurement": "MIC", "setting": "Klebsiella pneumoniae", "result": 128, "unit": "mg/L"}, {"measurement": "MIC", "setting": "Staphylococcus aureus [6]", "result": 128, "unit": "mg/L"}, {"measurement": "MIC", "setting": "Staphylococcus aureus [7]", "result": 256, "unit": "mg/L"}, {"measurement": "MIC", "setting": "Enterococcus faecalis", "result": 8, "unit": "mg/L"}, {"measurement": "MIC", "setting": "Pseudomonas aeruginosa [8]", "result": 256, "unit": "mg/L"}, {"measurement": "MIC", "setting": "Acinetobacter baumannii", "result": 128, "unit": "mg/L"}, {"measurement": "MIC", "setting": "Staphylococcus aureus [9]", "result": 16, "unit": "mg/L"}, {"measurement": "MIC", "setting": "Escherichia coli [10]", "result": 128, "unit": "mg/L"}]}
{"smiles": "CCOP(=O)(OCC)C(Nc1ncccn1)c1cn(CC)c2ccccc12", "note": "(configuration not stated)", "values": [{"measurement": "Ratio", "setting": "Aspergillus fumigatus [1]", "result": 16}, {"measurement": "MIC", "setting": "Escherichia coli [2]", "result": 256, "unit": "mg/L"}, {"measurement": "MIC", "setting": "Staphylococcus aureus [3]", "result": 256, "unit": "mg/L"}, {"measurement": "MIC", "setting": "Pseudomonas aeruginosa [4]", "result": 128, "unit": "mg/L"}, {"measurement": "MIC", "setting": "Aspergillus fumigatus [5]", "result": "> 16", "unit": "mg/L"}, {"measurement": "MIC", "setting": "Klebsiella pneumoniae", "result": 64, "unit": "mg/L"}, {"measurement": "MIC", "setting": "Staphylococcus aureus [6]", "result": 4, "unit": "mg/L"}, {"measurement": "MIC", "setting": "Staphylococcus aureus [7]", "result": 64, "unit": "mg/L"}, {"measurement": "MIC", "setting": "Enterococcus faecalis", "result": 128, "unit": "mg/L"}, {"measurement": "MIC", "setting": "Pseudomonas aeruginosa [8]", "result": 256, "unit": "mg/L"}, {"measurement": "MIC", "setting": "Acinetobacter baumannii", "result": 64, "unit": "mg/L"}, {"measurement": "MIC", "setting": "Staphylococcus aureus [9]", "result": 64, "unit": "mg/L"}, {"measurement": "MIC", "setting": "Escherichia coli [10]", "result": 256, "unit": "mg/L"}]}
{"smiles": "CCCCCn1c(CCCC)nc(Cl)c1C(Nc1ncccn1)P(=O)(OCC)OCC", "note": "(configuration not stated)", "values": [{"measurement": "Ratio", "setting": "Aspergillus fumigatus [1]", "result": 16}, {"measurement": "MIC", "setting": "Escherichia coli [2]", "result": 128, "unit": "mg/L"}, {"measurement": "MIC", "setting": "Staphylococcus aureus [3]", "result": 64, "unit": "mg/L"}, {"measurement": "MIC", "setting": "Pseudomonas aeruginosa [4]", "result": 64, "unit": "mg/L"}, {"measurement": "Activity", "setting": "Staphylococcus aureus [11]", "result": "Active"}, {"measurement": "MIC", "setting": "Aspergillus fumigatus [5]", "result": "> 16", "unit": "mg/L"}, {"measurement": "MIC", "setting": "Klebsiella pneumoniae", "result": 8, "unit": "mg/L"}, {"measurement": "MIC", "setting": "Staphylococcus aureus [6]", "result": 4, "unit": "mg/L"}, {"measurement": "K", "setting": "DNA [12]", "result": 6.84, "unit": "×10³ L/mol"}, {"measurement": "Activity", "setting": "DNA [13]", "result": "Active"}, {"measurement": "Activity", "setting": "Staphylococcus aureus [14]", "result": ">3", "unit": "deltalog10CFU/ml"}, {"measurement": "inhibition", "setting": "DNA [15]", "result": "Active"}, {"measurement": "Activity", "setting": "Cell membrane", "result": "Active"}, {"measurement": "MIC", "setting": "Staphylococcus aureus [7]", "result": 64, "unit": "mg/L"}, {"measurement": "MIC", "setting": "Enterococcus faecalis", "result": 8, "unit": "mg/L"}, {"measurement": "MIC", "setting": "Pseudomonas aeruginosa [8]", "result": 64, "unit": "mg/L"}, {"measurement": "MIC", "setting": "Acinetobacter baumannii", "result": 32, "unit": "mg/L"}, {"measurement": "MIC", "setting": "Staphylococcus aureus [9]", "result": 32, "unit": "mg/L"}, {"measurement": "MIC", "setting": "Escherichia coli [10]", "result": 16, "unit": "mg/L"}, {"measurement": "viability at 48 h", "setting": "[16]", "result": "≤ 80", "unit": "%"}]}
{"smiles": "CCOP(=O)(OCC)C(Nc1ncccn1)c1ccc2c(c1)c1cc(C=O)ccc1n2CC", "note": "(configuration not stated)", "values": [{"measurement": "Ratio", "setting": "Aspergillus fumigatus [1]", "result": 16}, {"measurement": "MIC", "setting": "Escherichia coli [2]", "result": 512, "unit": "mg/L"}, {"measurement": "MIC", "setting": "Staphylococcus aureus [3]", "result": 256, "unit": "mg/L"}, {"measurement": "MIC", "setting": "Pseudomonas aeruginosa [4]", "result": 256, "unit": "mg/L"}, {"measurement": "MIC", "setting": "Aspergillus fumigatus [5]", "result": "> 16", "unit": "mg/L"}, {"measurement": "MIC", "setting": "Klebsiella pneumoniae", "result": 256, "unit": "mg/L"}, {"measurement": "MIC", "setting": "Staphylococcus aureus [6]", "result": 128, "unit": "mg/L"}, {"measurement": "MIC", "setting": "Staphylococcus aureus [7]", "result": 256, "unit": "mg/L"}, {"measurement": "MIC", "setting": "Enterococcus faecalis", "result": 16, "unit": "mg/L"}, {"measurement": "MIC", "setting": "Pseudomonas aeruginosa [8]", "result": 256, "unit": "mg/L"}, {"measurement": "MIC", "setting": "Acinetobacter baumannii", "result": 128, "unit": "mg/L"}, {"measurement": "MIC", "setting": "Staphylococcus aureus [9]", "result": 256, "unit": "mg/L"}, {"measurement": "MIC", "setting": "Escherichia coli [10]", "result": 256, "unit": "mg/L"}]}
{"smiles": "CCOP(=O)(OCC)C(Nc1ncccn1)c1ccc(F)cc1", "note": "(configuration not stated)", "values": [{"measurement": "Ratio", "setting": "Aspergillus fumigatus [1]", "result": 16}, {"measurement": "MIC", "setting": "Escherichia coli [2]", "result": 256, "unit": "mg/L"}, {"measurement": "MIC", "setting": "Staphylococcus aureus [3]", "result": 256, "unit": "mg/L"}, {"measurement": "MIC", "setting": "Pseudomonas aeruginosa [4]", "result": 64, "unit": "mg/L"}, {"measurement": "MIC", "setting": "Aspergillus fumigatus [5]", "result": "> 16", "unit": "mg/L"}, {"measurement": "MIC", "setting": "Klebsiella pneumoniae", "result": 128, "unit": "mg/L"}, {"measurement": "MIC", "setting": "Staphylococcus aureus [6]", "result": 256, "unit": "mg/L"}, {"measurement": "MIC", "setting": "Staphylococcus aureus [7]", "result": 256, "unit": "mg/L"}, {"measurement": "MIC", "setting": "Enterococcus faecalis", "result": 64, "unit": "mg/L"}, {"measurement": "MIC", "setting": "Pseudomonas aeruginosa [8]", "result": 128, "unit": "mg/L"}, {"measurement": "MIC", "setting": "Acinetobacter baumannii", "result": 128, "unit": "mg/L"}, {"measurement": "MIC", "setting": "Staphylococcus aureus [9]", "result": 64, "unit": "mg/L"}, {"measurement": "MIC", "setting": "Escherichia coli [10]", "result": 256, "unit": "mg/L"}]}
